Active and inactive are the calls of the source. The rule behind the calls is not given here.
What was measured:
[1] = test system: Mus musculus; assay: Reduction in amyloid beta level in Tg2576 mouse brain at 200 umol/kg, po after 3 hrs; type: functional; parameters: scale not given: the % may be the effect or the level left
Procedure, shortened: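 Tg2576 (βAPP-Swedish) transgenic mice received one oral dose of 200 μmol/kg. Brain Aβ was measured 3 h later and expressed as % reduction.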

[2] = molecular target: Gamma-secretase; assay: Inhibition of gamma secretase in human H4 cells assessed as reduction in amyloid beta40 level by ELISA; type: cell-based
Procedure, shortened: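 Cells were plated and allowed to attach, then the medium was replaced with Ultraculture containing compound at 1% final DMSO. After overnight incubation, Aβ40 in the conditioned medium was measured by sandwich ELISA (C-terminal Aβ40-specific capture antibody, HRP-labelled N-terminal Aβ antibody for detection). IC50 values are means of two experiments, each with 12 concentrations; intra-assay variance was <10%.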

[3] = Drug level in Tg2576 mouse plasma at 200 umol/kg, po after 3 hrs; type: ADME, organism-based; settings: read-out: Drug uptake
Procedure, shortened: (§1)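 Tg2576 (βAPP-Swedish) transgenic mice received one oral dose of 200 μmol/kg. Plasma and brain drug concentrations (nM) were measured 3 h after dosing and reported as mean ± error.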

[4] = Drug level in Tg2576 mouse brain at 200 umol/kg, po after 3 hrs; type: ADME, organism-based; settings: read-out: Drug uptake; procedure, shortened: as §1

| SMILES | IC50 [2] [nM] | also measured |
| --- | --- | --- |
| C[C@H](CCCN(C)S(C)(=O)=O)N(c1cc(Cl)ccc1CO)S(=O)(=O)c1ccc(Cl)cc1 | – | Activity [1]: 27% |
| CCN(CCCn1ccnc1)C(=O)OC[C@@H](C)N(c1cc(Cl)ccc1Cl)S(=O)(=O)c1ccc(Cl)cc1 | 0.27 | Activity [1]: 50%; concentration at 3 h [3]: 98.9 µM; concentration at 3 h [4]: 41.2 µM |
| CCN(CC)C(=O)OC[C@@H](C)N(c1cc(Cl)ccc1CO)S(=O)(=O)c1ccc(Cl)cc1 | 18 | – |
| CC(C)N(CCCn1ccnc1)C(=O)OC[C@@H](C)N(c1cc(Cl)ccc1CO)S(=O)(=O)c1ccc(Cl)cc1 | 19 | – |
| C[C@H](CCOC(=O)NCCCn1ccnc1)N(c1cc(Cl)ccc1CO)S(=O)(=O)c1ccc(Cl)cc1 | 7.7 | – |
| CC(C)NC(=O)OC[C@@H](C)N(c1cc(Cl)ccc1CO)S(=O)(=O)c1ccc(Cl)cc1 | 12 | – |
| C[C@H](COC(=O)NCCCn1ncnn1)N(c1cc(Cl)ccc1CO)S(=O)(=O)c1ccc(Cl)cc1 | 2.1 | – |
| C[C@H](CCCn1cnnn1)N(c1cc(Cl)ccc1CO)S(=O)(=O)c1ccc(Cl)cc1 | – | Activity [1]: 41% |
| C[C@H](COC(=O)N1CCCC1)N(c1cc(Cl)ccc1CO)S(=O)(=O)c1ccc(Cl)cc1 | 1.8 | – |
| C[C@H](CCOC(=O)NCCn1ccnc1)N(c1cc(Cl)ccc1CO)S(=O)(=O)c1ccc(Cl)cc1 | 4 | – |
| C[C@H](COC(=O)NCCCn1ccnc1)N(c1cc(F)ccc1F)S(=O)(=O)c1ccc(Cl)cc1 | 1.2 | – |
| C[C@H](COC(=O)N(CCCn1ccnc1)CC1CC1)N(c1cc(Cl)ccc1CO)S(=O)(=O)c1ccc(Cl)cc1 | 0.06 | Activity [1]: inactive; concentration at 3 h [3]: 6.83 µM; concentration at 3 h [4]: 0.859 µM |
| CCCNC(=O)OC[C@@H](C)N(c1cc(Cl)ccc1CO)S(=O)(=O)c1ccc(Cl)cc1 | 10 | – |
| C[C@H](COC(=O)NCCn1ccnc1)N(c1cc(Cl)ccc1CO)S(=O)(=O)c1ccc(Cl)cc1 | 0.93 | – |
| C[C@H](COC(=O)N(C)CCCn1ccnc1)N(c1cc(Cl)ccc1Cl)S(=O)(=O)c1ccc(Cl)cc1 | 0.48 | – |
| C[C@H](COC(=O)NC(C)(C)C)N(c1cc(Cl)ccc1CO)S(=O)(=O)c1ccc(Cl)cc1 | 12 | – |
| CNC(=O)OC[C@@H](C)N(c1cc(Cl)ccc1CO)S(=O)(=O)c1ccc(Cl)cc1 | 15 | – |
| C[C@H](COC(=O)NC1CCCCC1)N(c1cc(Cl)ccc1CO)S(=O)(=O)c1ccc(Cl)cc1 | 5.6 | – |
| C[C@H](COC(=O)NCCCn1ccnc1)N(c1cc(Cl)ccc1Cl)S(=O)(=O)c1ccc(Cl)cc1 | 0.41 | – |
| C[C@H](COC(=O)NCCCn1ccnc1)N(c1cc(Cl)ccc1F)S(=O)(=O)c1ccc(Cl)cc1 | 0.66 | – |
| C[C@H](COC(=O)NCCCn1ccnc1)N(c1cc(Cl)ccc1CO)S(=O)(=O)c1ccc(Cl)cc1 | 2.3 | – |
| CCC(C)NC(=O)OC[C@@H](C)N(c1cc(Cl)ccc1CO)S(=O)(=O)c1ccc(Cl)cc1 (stereo partly drawn) | 15 | – |
| CCNC(=O)OC[C@@H](C)N(c1cc(Cl)ccc1CO)S(=O)(=O)c1ccc(Cl)cc1 | 10 | – |
| CCN(CCCn1ccnc1)C(=O)OC[C@@H](C)N(c1cc(Cl)ccc1CO)S(=O)(=O)c1ccc(Cl)cc1 | 0.06 | Activity [1]: 15%; concentration at 3 h [3]: 0.73 µM; concentration at 3 h [4]: 0.227 µM |
